Measured values as given in ChEMBL document CHEMBL1154229 (Bioorg Med Chem Lett, 2009).

Tests used:
[1] = target: T1, Bifunctional epoxide hydrolase 2 (Rattus norvegicus, UniProt P80299); assay: Inhibition of rat soluble epoxide hydrolase
T1 sequence (P80299 whole entry): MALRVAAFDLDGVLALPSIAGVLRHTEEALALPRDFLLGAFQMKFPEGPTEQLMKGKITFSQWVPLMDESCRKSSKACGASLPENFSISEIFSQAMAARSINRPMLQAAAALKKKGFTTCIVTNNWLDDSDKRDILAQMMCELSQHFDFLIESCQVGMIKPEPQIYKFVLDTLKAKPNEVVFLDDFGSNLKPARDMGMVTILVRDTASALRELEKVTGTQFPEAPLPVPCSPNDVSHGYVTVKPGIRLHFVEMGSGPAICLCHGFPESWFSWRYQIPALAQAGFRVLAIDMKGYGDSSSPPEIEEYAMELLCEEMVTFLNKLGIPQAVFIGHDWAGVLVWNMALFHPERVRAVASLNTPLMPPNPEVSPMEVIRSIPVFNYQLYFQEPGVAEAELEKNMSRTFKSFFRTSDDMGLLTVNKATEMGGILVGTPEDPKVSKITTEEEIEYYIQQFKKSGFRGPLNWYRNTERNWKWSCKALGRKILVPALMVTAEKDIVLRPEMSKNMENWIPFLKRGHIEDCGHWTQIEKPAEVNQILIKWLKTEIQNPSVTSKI

[2] = Inhibition of potassium channel IKr
[3] = target: Sodium channel protein type 5 subunit alpha (Homo sapiens, UniProt Q14524); assay: Inhibition of Nav1.5 channel
Chain of Sodium channel protein type 5 subunit alpha (Q14524 whole entry): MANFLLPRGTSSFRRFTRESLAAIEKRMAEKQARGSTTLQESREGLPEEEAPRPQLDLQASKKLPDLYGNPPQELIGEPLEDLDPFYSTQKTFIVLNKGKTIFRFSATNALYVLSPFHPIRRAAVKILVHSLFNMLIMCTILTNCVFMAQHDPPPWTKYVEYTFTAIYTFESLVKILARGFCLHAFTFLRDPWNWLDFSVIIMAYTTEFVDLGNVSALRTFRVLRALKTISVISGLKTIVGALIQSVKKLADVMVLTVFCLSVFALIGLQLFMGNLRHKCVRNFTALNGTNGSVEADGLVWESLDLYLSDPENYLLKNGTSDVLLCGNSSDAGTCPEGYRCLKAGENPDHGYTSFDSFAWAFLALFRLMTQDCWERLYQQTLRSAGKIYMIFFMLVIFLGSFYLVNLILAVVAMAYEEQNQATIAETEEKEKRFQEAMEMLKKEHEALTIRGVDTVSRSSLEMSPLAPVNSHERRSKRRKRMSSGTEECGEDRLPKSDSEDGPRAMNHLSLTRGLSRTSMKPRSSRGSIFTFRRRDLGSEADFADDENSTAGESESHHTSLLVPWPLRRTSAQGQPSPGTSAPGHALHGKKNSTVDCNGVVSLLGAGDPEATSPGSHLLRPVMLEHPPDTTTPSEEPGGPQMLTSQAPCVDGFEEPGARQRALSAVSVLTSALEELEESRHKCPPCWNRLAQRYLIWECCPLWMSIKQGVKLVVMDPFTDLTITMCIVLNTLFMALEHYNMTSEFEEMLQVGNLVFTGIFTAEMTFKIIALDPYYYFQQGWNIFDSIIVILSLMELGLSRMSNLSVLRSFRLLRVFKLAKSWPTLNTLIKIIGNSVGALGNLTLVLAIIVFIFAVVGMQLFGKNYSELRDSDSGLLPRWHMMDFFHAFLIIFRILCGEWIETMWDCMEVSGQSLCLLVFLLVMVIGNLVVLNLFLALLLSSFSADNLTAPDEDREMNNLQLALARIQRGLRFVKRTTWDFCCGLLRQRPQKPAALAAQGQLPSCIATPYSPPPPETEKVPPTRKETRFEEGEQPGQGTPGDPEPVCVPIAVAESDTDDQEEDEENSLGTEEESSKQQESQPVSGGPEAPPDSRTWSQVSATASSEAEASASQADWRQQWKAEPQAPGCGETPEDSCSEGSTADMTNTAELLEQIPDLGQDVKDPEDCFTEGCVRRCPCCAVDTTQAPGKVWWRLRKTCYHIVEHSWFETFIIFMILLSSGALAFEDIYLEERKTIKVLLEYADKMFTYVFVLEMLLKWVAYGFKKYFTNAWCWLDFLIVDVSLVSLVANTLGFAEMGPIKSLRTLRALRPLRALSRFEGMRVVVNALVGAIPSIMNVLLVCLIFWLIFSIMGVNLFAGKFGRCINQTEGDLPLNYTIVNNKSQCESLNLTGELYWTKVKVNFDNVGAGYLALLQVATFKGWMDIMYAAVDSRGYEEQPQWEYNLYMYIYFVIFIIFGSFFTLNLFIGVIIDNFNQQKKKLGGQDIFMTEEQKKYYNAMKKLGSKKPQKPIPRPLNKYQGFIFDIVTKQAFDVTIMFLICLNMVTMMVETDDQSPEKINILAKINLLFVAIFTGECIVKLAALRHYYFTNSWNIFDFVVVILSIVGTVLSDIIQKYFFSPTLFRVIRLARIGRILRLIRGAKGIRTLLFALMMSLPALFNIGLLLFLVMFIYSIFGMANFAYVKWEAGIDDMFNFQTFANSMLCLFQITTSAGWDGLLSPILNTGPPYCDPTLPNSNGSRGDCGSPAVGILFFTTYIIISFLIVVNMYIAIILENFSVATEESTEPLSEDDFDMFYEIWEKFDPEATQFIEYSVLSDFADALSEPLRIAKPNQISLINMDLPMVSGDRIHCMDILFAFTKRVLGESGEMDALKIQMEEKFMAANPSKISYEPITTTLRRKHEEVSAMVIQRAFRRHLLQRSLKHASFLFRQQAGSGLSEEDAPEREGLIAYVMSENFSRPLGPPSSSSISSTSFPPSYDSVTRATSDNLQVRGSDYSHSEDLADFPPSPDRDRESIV

L-type calcium channel = assay: Inhibition of calcium channel diltiazem binding site
Epoxide hydrolase 1 = target: T2, Epoxide hydrolase 1 (Homo sapiens, UniProt P07099); assay: Inhibition of human microsomal epoxide hydrolase
T2 sequence (P07099 whole entry): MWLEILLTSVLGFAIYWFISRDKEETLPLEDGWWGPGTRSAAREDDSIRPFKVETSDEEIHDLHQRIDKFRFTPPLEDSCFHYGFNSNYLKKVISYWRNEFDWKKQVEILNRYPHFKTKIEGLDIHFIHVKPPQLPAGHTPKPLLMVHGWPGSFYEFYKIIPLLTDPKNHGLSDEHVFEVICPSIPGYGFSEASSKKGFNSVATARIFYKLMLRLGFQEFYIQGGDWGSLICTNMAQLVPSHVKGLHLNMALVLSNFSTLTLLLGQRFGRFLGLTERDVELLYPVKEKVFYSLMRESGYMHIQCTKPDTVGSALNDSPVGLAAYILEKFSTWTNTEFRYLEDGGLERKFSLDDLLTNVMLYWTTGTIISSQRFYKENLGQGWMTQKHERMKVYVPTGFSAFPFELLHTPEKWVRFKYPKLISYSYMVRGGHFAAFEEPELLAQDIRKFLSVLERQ
In short: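 Human mEH used as the counterscreen enzyme. Values come from one or two experiments, each in triplicate, with repeats within 20%.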

[4] = target: T3, Bifunctional epoxide hydrolase 2 (Homo sapiens, UniProt P34913); assay: Inhibition of human soluble epoxide hydrolase
T3 sequence (P34913 whole entry): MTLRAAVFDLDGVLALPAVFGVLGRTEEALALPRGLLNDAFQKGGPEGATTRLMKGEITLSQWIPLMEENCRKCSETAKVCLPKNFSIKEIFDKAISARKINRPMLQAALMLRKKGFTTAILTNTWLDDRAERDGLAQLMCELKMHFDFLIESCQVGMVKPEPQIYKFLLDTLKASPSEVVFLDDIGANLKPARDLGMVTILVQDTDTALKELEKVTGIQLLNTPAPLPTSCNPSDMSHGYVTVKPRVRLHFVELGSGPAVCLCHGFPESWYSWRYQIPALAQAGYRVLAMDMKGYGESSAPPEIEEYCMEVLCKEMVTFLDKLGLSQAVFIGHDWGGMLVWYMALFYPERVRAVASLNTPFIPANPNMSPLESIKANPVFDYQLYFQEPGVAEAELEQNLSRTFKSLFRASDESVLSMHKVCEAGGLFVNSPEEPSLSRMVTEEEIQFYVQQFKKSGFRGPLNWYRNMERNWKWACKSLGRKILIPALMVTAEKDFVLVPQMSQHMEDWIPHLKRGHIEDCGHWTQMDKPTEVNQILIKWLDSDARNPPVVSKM

Cytochrome P450 2D6 = Cytochrome P450 2D6 (Homo sapiens, UniProt P10635); assay: Inhibition of CYP2D6; type: ADME
Chain of Cytochrome P450 2D6 (P10635 whole entry): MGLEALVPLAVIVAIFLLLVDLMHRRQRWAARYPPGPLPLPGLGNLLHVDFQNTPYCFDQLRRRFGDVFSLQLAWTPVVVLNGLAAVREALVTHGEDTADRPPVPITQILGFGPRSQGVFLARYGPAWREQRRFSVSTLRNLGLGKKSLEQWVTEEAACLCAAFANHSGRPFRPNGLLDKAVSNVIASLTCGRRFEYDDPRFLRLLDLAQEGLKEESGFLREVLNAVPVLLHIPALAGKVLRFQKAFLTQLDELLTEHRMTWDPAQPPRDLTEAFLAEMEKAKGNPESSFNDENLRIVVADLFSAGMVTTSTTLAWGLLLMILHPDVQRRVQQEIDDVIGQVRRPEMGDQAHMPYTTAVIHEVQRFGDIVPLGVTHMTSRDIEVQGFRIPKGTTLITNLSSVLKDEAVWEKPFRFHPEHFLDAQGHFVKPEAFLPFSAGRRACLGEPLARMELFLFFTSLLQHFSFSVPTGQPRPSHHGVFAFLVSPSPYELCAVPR

Cytochrome P450 2C9 = Cytochrome P450 2C9 (Homo sapiens, UniProt P11712); assay: Inhibition of CYP2C9; type: ADME
Chain of Cytochrome P450 2C9 (P11712 whole entry): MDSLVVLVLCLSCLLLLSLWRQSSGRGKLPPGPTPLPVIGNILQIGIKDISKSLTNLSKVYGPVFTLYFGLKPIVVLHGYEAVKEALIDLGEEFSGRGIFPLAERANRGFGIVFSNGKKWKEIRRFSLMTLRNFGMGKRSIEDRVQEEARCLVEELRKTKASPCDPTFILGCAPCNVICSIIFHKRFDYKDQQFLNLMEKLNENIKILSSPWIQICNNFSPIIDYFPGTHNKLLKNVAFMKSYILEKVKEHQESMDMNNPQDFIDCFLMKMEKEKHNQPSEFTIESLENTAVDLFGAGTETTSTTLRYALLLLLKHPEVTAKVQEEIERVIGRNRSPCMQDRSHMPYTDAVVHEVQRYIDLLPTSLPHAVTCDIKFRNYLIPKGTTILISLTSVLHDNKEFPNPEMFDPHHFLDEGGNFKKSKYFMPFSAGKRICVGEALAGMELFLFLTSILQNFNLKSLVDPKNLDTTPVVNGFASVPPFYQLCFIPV

Cytochrome P450 3A4 = Cytochrome P450 3A4 (Homo sapiens, UniProt P08684); assay: Inhibition of CYP3A4; type: ADME
Chain of Cytochrome P450 3A4 (P08684 whole entry): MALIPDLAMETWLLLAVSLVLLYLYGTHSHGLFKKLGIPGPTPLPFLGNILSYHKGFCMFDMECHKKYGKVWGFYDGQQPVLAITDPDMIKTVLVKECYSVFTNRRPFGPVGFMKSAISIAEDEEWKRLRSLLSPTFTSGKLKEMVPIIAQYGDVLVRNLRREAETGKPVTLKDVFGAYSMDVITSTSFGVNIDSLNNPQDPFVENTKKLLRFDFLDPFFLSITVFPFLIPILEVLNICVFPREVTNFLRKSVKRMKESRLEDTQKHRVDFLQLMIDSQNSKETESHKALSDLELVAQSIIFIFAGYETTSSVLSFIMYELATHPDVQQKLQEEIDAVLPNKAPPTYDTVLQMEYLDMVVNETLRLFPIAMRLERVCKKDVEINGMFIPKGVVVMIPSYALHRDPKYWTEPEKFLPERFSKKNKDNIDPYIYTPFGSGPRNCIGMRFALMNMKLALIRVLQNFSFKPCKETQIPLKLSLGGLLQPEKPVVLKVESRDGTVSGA

[5] = target: T3, Bifunctional epoxide hydrolase 2; assay: Inhibition of human soluble epoxide hydrolase in HEK293 cells assessed as DHET production; type: cell-based
In short: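 Whole-cell 14,15-DHET production assay in HEK293 cells, run with or without 10% human serum. Values come from one or two experiments, each in triplicate, with repeats within 20%.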

IC50 [1] | IC50 (L-type calcium channel) | IC50 (Epoxide hydrolase 1) | IC50 [4] | IC50 (Cytochrome P450 2D6) | IC50 (Cytochrome P450 2C9) | IC50 (Cytochrome P450 3A4) | IC50 [5] | Structure (SMILES) | IC50 [2] | IC50 [3]
0.349 µM | 15 µM | > 100 µM | 0.55 µM | > 10 µM | > 10 µM | < 10 µM | – | CC1(c2ccccc2)CCCN(C(=O)Nc2ccncc2)C1 (stereo unspecified) | 5 µM | > 10 µM
0.331 µM | > 30 µM | – | 0.028 µM | > 10 µM | > 10 µM | > 10 µM | – | O=C(O)CCC1(c2cccnc2)CCCN(C(=O)Nc2ccc(Cl)cc2)C1 (stereo unspecified) | > 30 µM | > 10 µM
0.032 µM | 4 µM | > 100 µM | – | > 10 µM | 10 µM | 10 µM | < 0.001 µM | CNC(=O)CCC1(c2ccccc2)CCCN(C(=O)Nc2ccc(Cl)cc2)C1 (stereo unspecified) | 8 µM | > 10 µM
0.398 µM | > 30 µM | > 100 µM | 0.052 µM | > 10 µM | > 10 µM | > 10 µM | 0.038 µM | O=C(O)CC1(c2ccccc2)CCCN(C(=O)Nc2ccc(Cl)cc2)C1 (stereo unspecified) | > 30 µM | > 10 µM
0.006 µM | 0.9 µM | – | 0.007 µM | > 10 µM | < 10 µM | > 10 µM | – | CC1(c2ccccc2)CCCN(C(=O)Nc2ccc(-c3ccccc3)cc2)C1 (stereo unspecified) | 21 µM | < 10 µM
0.003 µM | 0.5 µM | 47 µM | 0.001 µM | 10 µM | < 10 µM | < 10 µM | < 0.001 µM | CC1(c2ccccc2)CCCN(C(=O)NCc2ccc(-c3ccccn3)cc2)C1 (stereo unspecified) | 4 µM | > 10 µM
0.011 µM | 0.7 µM | > 100 µM | 0.008 µM | > 10 µM | < 10 µM | < 10 µM | – | CC1(c2ccccc2)CCCN(C(=O)NCc2ccc(-c3ccccc3C(F)(F)F)cc2)C1 (stereo unspecified) | 0.2 µM | > 1 µM
0.004 µM | 10 µM | > 100 µM | 0.001 µM | – | < 10 µM | < 10 µM | < 0.001 µM | CC1(c2ccccc2)CCCN(C(=O)N[C@H]2C[C@@H]2c2ccccc2)C1 (stereo partly specified) | 26 µM | > 10 µM
0.07 µM | > 30 µM | > 100 µM | 0.016 µM | > 10 µM | > 10 µM | > 10 µM | < 0.001 µM | O=C(O)CCC1(c2ccccc2C(F)(F)F)CCCN(C(=O)Nc2ccc(Cl)cc2)C1 (stereo unspecified) | > 30 µM | > 10 µM
0.176 µM | > 30 µM | > 100 µM | 0.012 µM | > 10 µM | > 10 µM | > 10 µM | – | O=C(O)CCC1(c2cccc(C(F)(F)F)c2)CCCN(C(=O)Nc2ccc(Cl)cc2)C1 (stereo unspecified) | > 30 µM | > 10 µM
0.003 µM | – | – | < 0.001 µM | – | – | – | – | COC(=O)CCC1(c2ccccc2)CCCN(C(=O)Nc2ccc(Cl)cc2)C1 (stereo unspecified) | – | –
0.1 µM | 26 µM | – | 0.008 µM | > 10 µM | > 10 µM | > 10 µM | < 0.001 µM | O=C(CCC1(c2ccccc2)CCCN(C(=O)Nc2ccc(Cl)cc2)C1)N1CCOCC1 (stereo unspecified) | 29 µM | > 10 µM
0.006 µM | 1 µM | 14 µM | – | 10 µM | < 10 µM | > 10 µM | 0.003 µM | CC1(c2ccccc2)CCCN(C(=O)NCc2ccc(-c3ccc4[nH]ccc4c3)cc2)C1 (stereo unspecified) | 0.8 µM | > 10 µM
0.207 µM | 19 µM | – | – | > 10 µM | < 10 µM | > 10 µM | – | CC1(c2ccccc2)CCCN(C(=O)Nc2noc3ccccc23)C1 (stereo unspecified) | 18 µM | < 10 µM
0.015 µM | 0.9 µM | > 100 µM | 0.001 µM | 10 µM | < 10 µM | > 10 µM | < 0.001 µM | O=C(Nc1ccc(Cl)cc1)N1CCCC(CCO)(c2ccccc2)C1 (stereo unspecified) | 0.07 µM | > 10 µM
0.019 µM | – | > 100 µM | – | 10 µM | < 10 µM | < 10 µM | 0.003 µM | CC1(c2ccccc2)CCCN(C(=O)NCCc2ccc3nccnc3c2)C1 (stereo unspecified) | 9 µM | –
0.12 µM | > 30 µM | > 100 µM | 0.005 µM | > 10 µM | > 10 µM | > 10 µM | < 0.001 µM | O=C(O)CCCCC1(c2ccccc2)CCCN(C(=O)Nc2ccc(Cl)cc2)C1 (stereo unspecified) | > 30 µM | > 10 µM
0.176 µM | > 30 µM | > 100 µM | – | > 10 µM | > 10 µM | > 10 µM | 0.006 µM | O=C(O)CCCC1(c2ccccc2)CCCN(C(=O)Nc2ccc(Cl)cc2)C1 (stereo unspecified) | > 30 µM | > 10 µM
0.016 µM | 7 µM | > 100 µM | – | > 10 µM | > 10 µM | > 10 µM | < 0.001 µM | N#CCCC1(c2ccccc2)CCCN(C(=O)Nc2ccc(Cl)cc2)C1 (stereo unspecified) | 10 µM | > 10 µM
0.031 µM | 1 µM | – | 0.003 µM | > 10 µM | > 10 µM | < 10 µM | – | CCN(CC)C(=O)CCC1(c2ccccc2)CCCN(C(=O)Nc2ccc(Cl)cc2)C1 (stereo unspecified) | 6 µM | > 10 µM
– | – | 3 µM | 0.007 µM | > 10 µM | > 10 µM | < 10 µM | 0.008 µM | CC1(c2ccccc2)CCCN(C(=O)NCCCc2cccnc2)C1 (stereo unspecified) | 5 µM | –
0.467 µM | > 30 µM | > 100 µM | 0.03 µM | > 10 µM | 10 µM | > 10 µM | – | O=C(O)CCC1(c2ccncc2)CCCN(C(=O)Nc2ccc(Cl)cc2)C1 (stereo unspecified) | > 30 µM | > 10 µM
0.29 µM | > 30 µM | – | 0.019 µM | > 10 µM | > 10 µM | > 10 µM | – | O=C(O)CCC1(c2ccccn2)CCCN(C(=O)Nc2ccc(Cl)cc2)C1 (stereo unspecified) | > 30 µM | > 10 µM
0.413 µM | > 30 µM | – | – | > 10 µM | < 10 µM | > 10 µM | < 0.001 µM | O=C(O)CCC1(c2ccc(-c3ccccc3)cc2)CCCN(C(=O)Nc2ccc(OC(F)(F)F)cc2)C1 (stereo unspecified) | 21 µM | < 10 µM
0.034 µM | – | > 100 µM | 0.0014 µM | > 10 µM | > 10 µM | > 10 µM | 0.0014 µM | O=C(CCC1(c2ccccc2)CCCN(C(=O)Nc2ccc(Cl)cc2)C1)Nc1nn[nH]n1 (stereo unspecified) | 27 µM | –
0.007 µM | – | 22 µM | 0.014 µM | – | – | < 10 µM | – | CC1(c2ccccc2)CCCN(C(=O)NCc2ccc(-c3cccc(Cl)c3)cc2)C1 (stereo unspecified) | 2 µM | –
